# Assay results published in ChEMBL document CHEMBL4513216, “Probing the Open Global Health Chemical Diversity Library for Multistage-Active Starting Points for Next-Generation Antimalarials” (ACS Infect Dis, 2020).
# Test: Toxicity liver stage against HepG2, at 10uM
# Type: cell-based
# Set-up: test concentration 10 uM, cell line HepG2-A16-CD81EGFP
# Conditions: human, HepG2-A16-CD81EGFP cells; read-out: INHIBITION
# How it was run: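 Uninfected HepG2-A16-CD81EGFP cells, 3 × 10^3 per well, 1536-well, plated on prespotted compound at 10 μM final, parasite-free screening media added to match infected plates; puromycin 10 μM positive, DMSO 0.5% negative; run in parallel with 48 h PbLuc assay at 37 °C, 5% CO2; viability by CellTiter-Glo luminescence, normalized to controls.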
row,SMILES,cytotoxicity at 10 µM [%]
1,O=C(C1CC1)N1CC[C@H](c2nnc(Cc3c[nH]c4ccccc34)o2)C1,4.09
2,CC(C)NC(=O)N1CCOC2(CCCNC2)C1 (centres undefined),4.76
3,CCN1CC2(CCCCN2C(=O)C2CCCCC2)CC1=O (centres undefined),18.3
4,CCNC(=O)N1CCC2(CC1)CCn1c(-c3cccc(OC)c3)cnc12,2.81
5,COCCN1CCCC12CCCN(c1ncccn1)C2 (centres undefined),-6.9
6,CCOC(=O)N1CCN(C(=O)c2sc(-c3ccc(F)cc3)nc2C)CC1,10.7
7,Cc1cccc(C(=O)N2C[C@@H]3OCCN(C(C)C)[C@@H]3C2)n1,-9.2
8,Cc1cc(N(C)C)nc(C2(C)CCCN2CC(N)=O)n1 (centres undefined),-2.8
9,COCC(=O)N1CCCC1c1cc(N2CCN(C(C)=O)CC2)cc(C)n1 (centres undefined),-9.41
10,COc1cccc(C(=O)N2CCCC2c2ncc3c(n2)CCN(C)C3)c1 (centres undefined),-9.41
11,CC(=O)NC[C@]1(O)CCN(C(=O)c2ccc(F)c(Cl)c2)C[C@H]1O,1.47
12,COCC(=O)NC(c1ccccc1)c1ccc2c(c1)CCCO2 (centres undefined),-1.83
13,Cc1cc(C2CCCN2Cc2nnc(-c3ccco3)o2)on1 (centres undefined),8.92
14,NC(=O)c1ccc(CNC(=O)NCc2cc[nH]n2)cc1,12.3
15,CC(Cc1cccc(F)c1)C(=O)NS(=O)(=O)c1cnn(C)c1 (centres undefined),2.11
16,CCNc1cc2c(nn1)CCN(C(=O)C1Cc3ccccc3O1)C2 (centres undefined),-9.32
17,CN(C)c1nccc(NC(=O)c2ccncc2)n1,-4.33
18,COC1CCN(C(=O)Cn2nc(C)cc2C)CC1,3.81
19,CC(CC(=O)N1CCCN(Cc2nccn2C)CC1)n1cccc1 (centres undefined),-12.5
20,N#Cc1cccnc1N1CCC(OCc2ccccc2)CC1,-7.43
21,O=C(NCC1(N2CCOCC2)CCSC1)Nc1ccncc1 (centres undefined),12.5
22,O=S(=O)(NCC1COc2ccccc2C1)N1CCOCC1 (centres undefined),-1.5

row,SMILES,cytotoxicity at 10 µM [%]
1,COCCNC(=O)Nc1cccc(COCCOC(C)C)c1,6.13
2,O=C(NC1CCC(C(=O)N2CCSCC2)CC1)N1CCOCC1 (centres undefined),13.1
3,O=C(NC1CC1)c1nnn(-c2cccc(C(F)(F)F)c2)c1C1CC1,4.01
4,Cc1cc(C)n(CC2CN(Cc3cccnc3)CCO2)n1 (centres undefined),-3.08
5,Cc1cc(C)n(C2CCCN(C(=O)c3ccc(F)c(F)c3)C2)n1 (centres undefined),-4.91
6,COc1cc(F)ccc1N1CCN(Cc2nc(C)c(C)o2)CC1,10.7
7,CN(C(=O)COC1CCCCC1)C1CCN(CC2CCOC2)CC1 (centres undefined),0.33
8,Cc1c(C(=O)NC2(C#N)CCSC2)cnn1-c1ccccc1Cl (centres undefined),-2.06
9,CNC(=O)c1cccc(CNC(C)c2cc(Cl)ccc2OC)c1 (centres undefined),10.3
10,CCc1n[nH]c(=O)c(C(=O)N2CCSC(C)(C)C2)c1CC,18.6
11,COC(C)(C)CNC(=O)c1cn(-c2cccc(Cl)c2F)nn1,8.83
12,CC(C)N(C)C(=O)c1ccc(Cl)c(NC(=O)C2CCC2)c1,-2.74
13,CCCNC(=O)C(C)Nc1ccc(COCC)cc1 (centres undefined),2.37
14,Cc1ncc(CN(C)C(=O)c2ccc3c(c2O)OC(C)(C)C3)s1,6.93
15,Cc1cccc(S(=O)(=O)NCC(C)(C)CC(C)O)c1C#N (centres undefined),-1.37
16,Cc1ccsc1CN(C)c1cc(N2CCCC2CO)ncn1 (centres undefined),11.7
17,Cc1cc(C)cc(C(=O)N2CCN(C(=O)N(C)C)CC2(C)C)c1,1.98
18,CCCN(C)S(=O)(=O)NC(=O)c1ccc(CC)o1,20.5
19,CSC(C)(C)CNC(=O)NC1CCN(C)CC1,18.9
20,O=C(Cc1cccs1)N1Cc2nc(COCC3CC3)oc2C1,2.55
21,CN(C)C(=O)C1CCC2(CCN(C(=O)Nc3cccc(F)c3)CC2)O1 (centres undefined),-104
22,O=C(Cc1cccnc1)N1CCCC2(CCN(CC3CCOCC3)C2)C1 (centres undefined),2

row,SMILES,cytotoxicity at 10 µM [%]
1,CCS(=O)(=O)NC[C@]12COC[C@H]1CN(Cc1cc(C)on1)C2,2.34
2,COC(=O)c1ccc2c(-c3ccnc(N[C@@H](C)CO)n3)c[nH]c2c1,-5.94
3,CN(c1nccc(-c2cnc3sccn3c2=O)n1)C1CCCCC1,-8.44
4,CCCOc1ccc(C(=O)N2CCN3CCNC(=O)C3C2)cc1Cl (centres undefined),-1.65
5,Cc1[nH]c2ccc(CNC3CCN(Cc4ccccn4)CC3)cc2c1C,3.97
6,Cc1cnc(NC(=O)c2cccc(CN(C)Cc3ncccc3C)c2)s1,14.2
7,CCN1CCC(CC(=O)N2CCn3cccc3C2c2cccnc2)CC1 (centres undefined),-8.87
8,COCc1ncc(CN2CCC3(CCNCC3)CC2)cn1,-139
9,O=C(NC1CCCN(c2ncccn2)C1)c1cn2ccccc2n1 (centres undefined),-4.38
10,O=C(NCCC1CN(Cc2c[nH]cn2)CCO1)c1ccccc1O (centres undefined),0.423
11,CCN1CC2(CCC1=O)CCN(C(=O)c1ccc(C)cc1O)CC2,-0.0198
12,CN(C)c1ccc(CN2CCN(c3ccc(C#N)cc3)C(=O)C2)cn1,-28.2
13,CCCc1nc(C)cc(NCc2ccc(S(N)(=O)=O)cc2)n1,10.3
14,Cc1csc2c(=O)n(CCSc3cnn[nH]3)cnc12,-3.61
15,O=S1(=O)CCC(n2cc(C3=CCN(CCN4CCCCC4)CC3)cn2)C1 (centres undefined),-8.29
16,CC(C)Cc1noc(CN(C)C[C@]2(O)CCCN3CCCC[C@@H]32)n1,-2.36
17,CCc1nc(C)sc1CN(Cc1ccncc1)C1CCN(C)CC1,6.4
18,CC(C)C(O)C1CCN(c2ccnc(C(=O)NCc3ccco3)c2)CC1 (centres undefined),-0.598
19,CS(=O)(=O)N1C[C@H]2CNC[C@@]2(C(=O)NCCOc2ccccc2)C1,2.1
20,CCC[C@@H]1CN(C(=O)c2cc(-c3cccs3)n(C)n2)C[C@H]1NS(C)(=O)=O,-1.63
21,CC(C)(C)C(=O)N[C@H]1CC[C@H](Nc2nccc(-c3ccncc3)n2)C1,5.05
22,O=C1NCCN2CCN(C(=O)Nc3ccc(-c4ccccc4)cc3)CC12 (centres undefined),-119

row,SMILES,cytotoxicity at 10 µM [%]
1,CCc1nc(C)c(CN2CCOC(Cc3cccc4ccccc34)C2)[nH]1 (centres undefined),-5.54
2,NC(=O)NCCC(=O)N1CCC(c2cc(-c3ccccc3Cl)n[nH]2)CC1,-6.67
3,Cc1ccccc1CN(CCN(C)C)C(=O)c1ccc2nccn2c1,-2.36
4,NCc1n[nH]c(=O)n1-c1cccc(Cl)c1Cl,-0.994
5,CC(C)c1ccc(CN2CCC(CNS(=O)(=O)C3CC3)C2)cc1 (centres undefined),-1.37
6,Cn1cccc1-c1cc(C(=O)N2CCCC2c2ccc(C(N)=O)s2)[nH]n1 (centres undefined),-1.33
7,Clc1cccc2c3c([nH]c12)CCN(Cc1cc2n(n1)CCCNC2)C3,-17.1
8,O=c1c2ccccc2ncn1Cc1cc(C2CC2)[nH]n1,3.8
9,O=C1CCC2(CCN(Cc3cc(F)cc(F)c3)CC2)CN1CCO,-11.6
10,CCS(=O)(=O)N1CCC(c2nnc(CN3CCOCC3)n2C)CC1,17
11,Cc1nccnc1CN1CCC2(CCCN(C3CCOCC3)C2=O)C1 (centres undefined),-5.44
12,CN1C(=O)CC(C(=O)O)C12CCN(Cc1ccc(F)cc1Cl)CC2 (centres undefined),-4.88
13,Cn1ncc2c(N3CCN(C(N)=O)CC3)nc(C3CCCC3)nc21,18.2
14,Cc1nc(CN2CCCC(Cn3cc(CCO)nn3)C2)c[nH]1 (centres undefined),-21.1
15,O=C(CCN1CCCC1=O)NCc1cccnc1Oc1ccccc1,-7.47
16,CS(=O)(=O)c1ccc(C(=O)N2CCCC(n3cccn3)C2)cc1 (centres undefined),-6.98
17,CCOc1ccc(Cl)c(C(=O)NCCC(=O)Nc2ccccn2)n1,-3.13
18,Cc1nc(-c2ccsc2)ccc1C(=O)NCCN1CCN(C)CC1,-11.2
19,COc1cccc(C(=O)N(C)Cc2ncc(C)c(OC)c2C)c1OC,-7.02
20,CCc1noc(CNc2ccc(C(=O)N3CCCC(C)C3)cc2C)n1 (centres undefined),-10.8
21,Cc1nccc(-c2cccc(NCC(=O)N3CCCCCCC3)c2)n1,-0.513
22,Cc1ccc2oc(C(=O)N3CCCC(n4nc(C)cc4C)C3)cc2n1 (centres undefined),1.25

row,SMILES,cytotoxicity at 10 µM [%]
1,CC(O)CN1CCC(CNCc2ccccc2Br)CC1 (centres undefined),-13.2
2,Cc1ncc(CNC2CCCN(Cc3noc(C4CC4)n3)C2)s1 (centres undefined),-7.7
3,c1ccc(Cn2ccnc2CN2CCCC2c2noc(C3CC3)n2)cc1 (centres undefined),-0.818
4,CNc1snc(C)c1C(=O)N1CCCC(n2ccnc2C(C)C)C1 (centres undefined),1.66
5,Cc1csc(N2CCN(C(=O)Cc3ccsc3)CC2)n1,2.68
6,Cc1nn(C)c(N(C)C)c1CNC(C)Cc1c(F)cccc1F (centres undefined),-1.03
7,c1nn(C2CCCCC2)cc1-c1cncn1CCCN1CCCCC1,2.37
8,c1cc(CN2CCCn3cnc(COCC4CC4)c3C2)ccn1,7.31
9,C[C@@H]1CN(C(=O)C2CCOCC2)C[C@]12CCN(c1cccnc1)C2=O,6.95
10,Cc1ncsc1CN1C[C@@H]2COC[C@]2(C(=O)NC(C)C)C1,-98.6
11,Cc1ccc(CN2CCC3(CC2)C(=O)N(CCO)CCN3C)o1,-1.63
12,CC(C)COCc1cncc2c1CCN(C(=O)c1cscn1)C2,-108
13,O=C(c1nc2c(o1)CN(CC1CC1)C2)N1CCCC1,-163
14,COCCNC(=O)[C@H]1C[C@@H]2CCN(c3nncs3)C[C@H]2O1,-2.12
15,Cc1noc(C)c1C(=O)N1C[C@@H]2COC[C@]2(COc2ccccn2)C1,2.47
16,Cc1ccc(CN2CC[C@H]3CO[C@H](CN(C)Cc4ccco4)[C@H]3C2)s1,4.74
17,c1cnc(N2CCCn3nnc(COCC4CC4)c3C2)nc1,-4.97
18,Cc1noc([C@@]23CCO[C@@H]2CCN(Cc2scnc2C)C3)n1,-111
19,O=C(N[C@@H]1CN(Cc2ccccn2)[C@@H]2COC[C@@H]21)C1CCC1,8.67
20,CO[C@@H]1CC[C@H]2[C@H]1OCCN2Cc1ccccn1,1.06
21,C1CC(CN2C[C@@H]3CC[C@H]2CN(Cc2noc(C4CCCC4)n2)C3)C1,-15.6
